Laboratory results published in ChEMBL document CHEMBL1154189 (J Med Chem, 2009).
Activity calls are given as the source filed them. The rule behind the calls is not given here.

What was measured:
Saccharomyces cerevisiae = test: Mutagenic activity in Saccharomyces cerevisiae after 3 hrs; assay type: ADME, organism-based; conditions: in vivo
How it was run: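 Tested in a Saccharomyces cerevisiae strain engineered with three phenotypic readouts, with 3 hour incubation against DMSO vehicle.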

HuT78 [1] = test: Cytotoxicity against human HUT78 cells assessed as LDH release at 10 mM after 48 hrs
HuT78 [2] = test: Cytotoxicity against human HUT78 cells assessed as LDH release at 100 nM after 48 hrs
HuT78 [3] = test: Induction of apoptosis in human HUT78 cells assessed as caspase 3/7 activation after 24 hrs by luminometry; assay type: functional, cell-based
How it was run: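 Hut78 CTCL cells were plated and dosed immediately with ethanol vehicle, test agent, water, or sodium butyrate (positive control), then incubated 24 hours. Caspase-Glo lysis/substrate mix was added, and cleavage of the substrate by caspase 3/7 was read as luminescence. Ethanol-treated cells served as the comparison.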

Row | SMILES | Activity (Saccharomyces cerevisiae) | further results
1 | Cc1cc2c(cc1C(=O)c1ccc(C(=O)O)c([N+](=O)[O-])c1)C(C)(C)CCC2(C)C | Non-toxic | –
2 | Cc1cc2c(cc1C(=O)c1cc(C(=O)O)cc(C(=O)O)c1)C(C)(C)CCC2(C)C | Non-toxic | –
3 | Cc1cc2c(cc1C(=O)c1cccc(C(=O)O)c1)C(C)(C)CCC2(C)C | Non-toxic | –
4 | NC(=O)NO [HYDROXYUREA] | – | Activity (HuT78 [1]): 97%
5 | C=C(c1cc(C(=O)O)cc(C(=O)O)c1)c1cc2c(cc1C)C(C)(C)CCC2(C)C | Non-toxic | –
6 | Cc1cc2c(cc1C(=O)c1ccc(C(=O)O)c(F)c1)C(C)(C)CCC2(C)C | Non-toxic | –
7 | Cc1cc2c(cc1C(=O)c1ccc(C(=O)O)cc1)C(C)(C)CCC2(C)C | Non-toxic | –
8 | Cc1cc2c(cc1C(=O)c1ccc(C(=O)O)cc1F)C(C)(C)CCC2(C)C | Non-toxic | Activity (HuT78 [2]): Active; Activity (HuT78 [3]): inactive
9 | C=C(c1ccc(C(=O)O)cc1)c1cc2c(cc1C)C(C)(C)CCC2(C)C [BEXAROTENE] | Non-toxic | –
